Reference: ChEMBL document CHEMBL1143844, “Biochemical studies on the mechanism of human immunodeficiency virus type 1 reverse transcriptase resistance to 1-(beta-D-dioxolane)thymine triphosphate” (Antimicrob Agents Chemother, 2007)

Legend:
[1] = (§1) Activity of HIV1 reverse transcriptase 41L/67N/70R/210W/215Y mutant in presence of 3.2 mM ATP by prA/odT assay; parameters: species or system Human immunodeficiency virus 1
How it was run: (§2)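 Buffer: 50 mM HEPES pH 7.3, 10 mM MgCl2, 0.5% Triton X-100, 0.1 mg/ml BSA. Incubation 180 min at 33°C. Product detected with AP-conjugated anti-BrdU at 405 nm. […] Ki from four inhibitor levels. At least two experiments in duplicate.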

[2] = (§3) Activity of HIV1 reverse transcriptase wild type HXB2(b) in presence of 3.2 mM ATP by prA/odT assay; parameters: species or system Human immunodeficiency virus 1
How it was run: (§4)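 Buffer is HEPES 50 mM pH 7.3 with MgCl2 10 mM, Triton X-100 0.5% and BSA 0.1 mg/ml. RT 4–12 pM/well, 33°C for 180 min, no NaOH step. Km obtained as the mean of at least two runs done in duplicate.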

[3] = (§5) Activity of HIV1 reverse transcriptase 41L/67N/70R/215Y/219Q mutant in presence of 3.2 mM ATP by prA/odT assay; parameters: species or system Human immunodeficiency virus 1; how it was run: as §2
[4] = Activity of HIV1 reverse transcriptase 41L/69S-SG/210W/215Y mutant in presence of 3.2 mM ATP by prA/odT assay
[5] = tested on: Human immunodeficiency virus 1; assay: Activity of HIV1 reverse transcriptase wild type HXB2(a) in presence of 3.2 mM ATP by prA/odT assay; how it was run: as §4
[6] = tested on: Human immunodeficiency virus 1; assay: as §1; how it was run: as §2
[7] = tested on: Human immunodeficiency virus 1; assay: as §3; how it was run: as §4
[8] = tested on: Human immunodeficiency virus 1; assay: as §5; how it was run: as §2
[9] = Inhibition of HIV1 reverse transcriptase 41L/67N/70R/210W/215Y mutant in presence of 1 uM dNTP by heteropolymeric DNA polymerase assay; parameters: species or system Human immunodeficiency virus 1
How it was run: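 DNA polymerase assay with 5 mM ATP and purified HIV-1 RT (HXB2 background) on a plate-bound primer with a 5′-A12-(GTCA)5-3′ template. Each dNTP (dATP, dGTP, dCTP, BrdUTP) is set at either 1 μM or 20 μM. IC50 from at least two experiments in duplicate. Fold change is relative to wild-type RT at the same dNTP level.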

[10] = tested on: Human immunodeficiency virus 1; assay: Activity of HIV1 reverse transcriptase 41L/69S-SG/210W/215Y mutant in presence of 3.2 mM ATP by prA/odT assay
[11] = biological target: HIV1 RT 41L/69S-SG/210W/215Y mutant (HIV-1); assay: Inhibition of HIV1 reverse transcriptase 41L/69S-SG/210W/215Y mutant in presence of 3.2 mM ATP by prA/odT assay

SMILES | Km [1] [µM] | Km [2] [µM] | Km [3] [µM] | Km [4] [µM] | Km [5] [µM] | Km [6] [µM] | Km [7] [µM] | Km [8] [µM] | IC50 [9] [nM] | Km [10] [µM] | Ki [11] [nM]
Cc1cn([C@H]2C[C@H](N=[N+]=[N-])[C@@H](COP(=O)(O)OP(=O)(O)OP(=O)(O)O)O2)c(=O)[nH]c1=O [ZIDOVUDINE TRIPHOSPHATE] | 0.43 | 0.29 | 0.49 | 0.53 | – | – | – | – | – | – | –
Cc1cn([C@H]2CO[C@@H](COP(=O)(O)OP(=O)(O)OP(=O)(O)O)O2)c(=O)[nH]c1=O | – | – | – | – | 0.32 | 0.51 | 0.24 | 0.42 | 500 | 0.5 | 59
C[C@H](Cn1cnc2c(N)ncnc21)OCP(=O)(O)OP(=O)(O)OP(=O)(O)O | – | – | – | – | – | – | – | – | 13000 | – | –
